According to ChEMBL document CHEMBL1153767, “Bromoalkoxyxanthones as promising antitumor agents: synthesis, crystal structure and effect on human tumor cell lines” (2009):

Key:
Assay type in all cases: functional
NCI-H460 = assay: Antitumor activity against human NCI-H460 cells assessed as inhibition of growth after 48 hrs using sulforhodamine B dye; settings: NCI-H460, 48 h
Procedure, shortened: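 NCI-H460 plated at 0.75 × 10⁴ cells/mL, grown 24 h, then treated 48 h with five serial dilutions from DMSO stocks (DMSO at most 0.5%, vehicle control included). After fixing, washing and staining, solubilized dye read at 492 nm. GI50 (50% net growth inhibition) derived from the dose–response curve; 3–5 independent duplicate experiments, mean ± SEM.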

MCF7 = assay: Antitumor activity against human MCF7 cells expressing estrogen receptor assessed as inhibition of growth after 48 hrs using sulforhodamine B dye; settings: MCF7, 48 h
Procedure, shortened: (§1)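 Cells pre-grown 24 h after plating at 1.5 × 10⁵ cells/mL, then exposed 48 h to five serial concentrations from DMSO stocks (DMSO at most 0.5%, vehicle control included). Adherent cells fixed, washed and stained; bound dye solubilized and absorbance read at 492 nm. GI50 (50% inhibition of net growth) from dose–response curve; 3–5 independent experiments in duplicate, mean ± SEM.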

MDA-MB-231 = assay: Antitumor activity against human estrogen receptor deficient MDA-MB-231 cells assessed as inhibition of growth after 48 hrs using sulforhodamine B dye; settings: MDA-MB-231, 48 h
SF-268 = assay: Antitumor activity against human SF268 cells assessed as inhibition of growth after 48 hrs using sulforhodamine B dye; settings: SF-268, 48 h; procedure, shortened: as §1

Compound	GI50 (NCI-H460) [µM]	GI50 (MCF7) [µM]	GI50 (MDA-MB-231) [µM]	GI50 (SF-268) [µM]
O=c1c2ccccc2oc2cccc(OCCCCCCOc3cccc4oc5ccccc5c(=O)c34)c12	> 100	> 100	> 100	> 100
O=c1c2ccccc2oc2c(O)c(OCCCCCCBr)ccc12	> 100	> 100	> 100	> 100
O=c1c2ccccc2oc2c(OCCCCCCBr)c(OCCCCCCBr)ccc12	> 100	20.5	56.8	> 100
O=C(c1ccccc1O)c1ccc(O)cc1O	91.2	100		> 100

Stronger by GI50 (NCI-H460), values ahead:

GI50 (NCI-H460) [µM]	GI50 (MCF7) [µM]	GI50 (MDA-MB-231) [µM]	Compound	GI50 (SF-268) [µM]
84.9	> 100	66	O=c1c2ccccc2oc2cccc(O)c12	70.8
30.7	22.7	> 100	O=c1c2ccccc2oc2cccc(OCCCCCCBr)c12	30.2
11.4	52.4	22.8	O=c1c2ccccc2oc2c(O)c(O)ccc12 [3,4-DIHYDROXYXANTHONE]	22.6
0.094		0.0109	COc1cccc2c1C(=O)c1c(O)c3c(c(O)c1C2=O)C[C@@](O)(C(=O)CO)C[C@@H]3O[C@H]1C[C@H](N)[C@H](O)[C@H](C)O1 [DOXORUBICIN]	0.094
